Rows were chosen to be rich in hits. Some 2.1% of all compounds tested hit in one or more screens of this group.
SUMO HTRF inh = inhibitors of in vitro SUMOylation cascade, primary screen, biochemical, HTRF, uHTS. inhibition, % at 35 µM. SUMO-conjugating enzyme UBC9 (Homo sapiens), P63279. HTRF SUMOylation assay, SAE1/SAE2 + UBC9. hit rate 0.36% among 290,000; in the data active = inhibition above about 50%, passing the limit was not always enough
Target sequence (P63279 whole entry, looked up): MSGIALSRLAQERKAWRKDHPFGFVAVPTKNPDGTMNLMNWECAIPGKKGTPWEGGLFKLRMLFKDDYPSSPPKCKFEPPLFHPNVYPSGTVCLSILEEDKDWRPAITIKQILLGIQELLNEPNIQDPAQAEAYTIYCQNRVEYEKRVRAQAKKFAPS
VIM-2 inhibitor = VIM-2 metallo-beta-lactamase inhibitors, primary screen, biochemical, epi-absorbance readout, Pseudomonas aeruginosa enzyme. purified VIM-2, nitrocefin hydrolysis, epi-absorbance fluorescence. inhibition, % at 5.6 µM. hit rate 0.89% among 290,000;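 active = inhibition above the mean of all tested compounds plus 3 SD, cutoff set per screening run, cut at about 7.5% in these data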;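 note: red hydrolysis product quenches plate fluorescence so inhibitors raise well fluorescence; 0% = enzyme with DMSO and 100% = DMSO without enzyme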
FID counter = compounds displacing fluorescent DNA intercalator, primary screen, artefact control for HCV NS3 helicase inhibitor project, biochemical, FID fluorescence | DNA fluorescent intercalator displacement | inhibition, % at 7.9 µM | hit rate 0.17% among 290,000 | AID 1845, 2009; in the data active = inhibition above about 37%;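 note: 0% = vehicle and 100% = reference compound; higher means more ethidium bromide displaced from hairpin DNA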
HCV NS3 hel inh = inhibitors of HCV NS3 helicase, primary screen, biochemical, Cy5 molecular beacon fluorescence; Hepatitis C virus NS3 helicase; NS3 helicase DNA unwinding; inhibition, % at 10.9 µM; hit rate 0.56% among 290,000; AID 1800, 2009;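 active = inhibition above the mean of all tested compounds plus 3 SD, set per campaign, cut at about 35% in these data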;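 note: 0% = DMSO wells and 100% = thioflavine S control wells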
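System: HCV NS3 helicase fragment; control set: DMSO and thioflavine S; technique: Cy5 fluorescence at 0 and 60 min, beacon hairpin quenching; reagent: beacon DNA duplex substrate plus ATP; replicates: singlicate; schedule: 1 h reaction at 25 °C, ATP-initiated; medium: MOPS buffer pH 6.5 with MgCl2, DTT, Tween20, BSA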
IMP-1 inhibitor = IMP-1 metallo-beta-lactamase inhibitors, primary screen, biochemical, epi-absorbance readout, Pseudomonas aeruginosa enzyme; purified IMP-1, nitrocefin hydrolysis, epi-absorbance fluorescence; inhibition, % at 5.6 µM; hit rate 0.45% among 290,000; AID 1556, 2009;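 active = inhibition above the mean plus 3 SD of all compounds in the same screening run, cut at about 4.5% in these data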;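 note: 0% = IMP-1 with DMSO and 100% = DMSO wells lacking enzyme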
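System – purified recombinant IMP-1 beta-lactamase · Input – IMP-1 dispensed at 0.2 nM · Timing – 15 min preincubation plus 25 min reaction at 25 °C · Signal – Epi-absorbance fluorescence, 480 nm excitation, 530 nm emission · Measure – percent IMP-1 inhibition derived from blank-referenced optical density · Controls – Enzyme-plus-DMSO low control, enzyme-free DMSO high control · Replication – singlicate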
* marks the source's active call; other numbers are inactive results.

Results for Cc1ccc(OCCSc2nc3ccccc3n2CC(=O)O)cc1C ?
SUMO HTRF inh: -2; VIM-2 inhibitor: -2; FID counter: -34; HCV NS3 hel inh: 22; IMP-1 inhibitor: 0

How did O=C(Nc1ccc(F)cc1F)c1cc(Cl)sc1Cl do in these assays?
SUMO HTRF inh: -2; VIM-2 inhibitor: -4; FID counter: 0; HCV NS3 hel inh: 2; IMP-1 inhibitor: -4

Results for Cc1ccccc1NC1=C/C(=N\S(=O)(=O)c2cccs2)c2ccccc2C1=O ?
SUMO HTRF inh: 73*; VIM-2 inhibitor: -4; FID counter: 6; HCV NS3 hel inh: 1; IMP-1 inhibitor: -2

What do the screens show for `Nc1c(C(=O)Nc2cccc(F)c2)nnn1-c1ccc2c(c1)OCCO2`?
SUMO HTRF inh: 5; VIM-2 inhibitor: 4; FID counter: -3; HCV NS3 hel inh: 7; IMP-1 inhibitor: 18*

How did COC(=O)C1CCN(c2ccc([N+](=O)[O-])cc2)CC1 do in these assays?
SUMO HTRF inh: -3; VIM-2 inhibitor: -3; FID counter: -2; HCV NS3 hel inh: -5; IMP-1 inhibitor: -5

How did C=CCn1c2ccccc2c2nnc(SCCCn3c(=O)[nH]c4ccccc43)nc21 do in these assays?
SUMO HTRF inh: 20; VIM-2 inhibitor: 6; FID counter: -27; HCV NS3 hel inh: -8; IMP-1 inhibitor: -1

How did Cc1sc2nc3ccc(NCc4ccco4)nn3c(=O)c2c1C do in these assays?
SUMO HTRF inh: 56*; VIM-2 inhibitor: 4; FID counter: 0; HCV NS3 hel inh: 7; IMP-1 inhibitor: 6.2*

Results for COc1ccccc1C(=O)NNC(=O)c1cccc(F)c1 ?
SUMO HTRF inh: -4; VIM-2 inhibitor: -3; FID counter: -2; HCV NS3 hel inh: 10; IMP-1 inhibitor: -3

Results for CCOc1ccc(NC(=S)N2CCN(S(C)(=O)=O)CC2)cc1 ?
SUMO HTRF inh: 1; VIM-2 inhibitor: -2; FID counter: -7; HCV NS3 hel inh: -2; IMP-1 inhibitor: -2

How did Cc1nc2ccccc2c2oc(C(=O)N3CCN(C(=O)c4ccco4)CC3)cc12 do in these assays?
SUMO HTRF inh: 1; VIM-2 inhibitor: 8.8*; FID counter: -21; HCV NS3 hel inh: -7; IMP-1 inhibitor: -3

What do the screens show for `CC(CCc1ccco1)NC(=O)CCc1nnc2ccc(NCc3ccc(Cl)cc3)nn12` (stereo not given)?
VIM-2 inhibitor: -1; FID counter: -50; HCV NS3 hel inh: -3; IMP-1 inhibitor: -1

What do the screens show for `COc1ccccc1CN1CCC(CNS(=O)(=O)c2cc(-c3onc(C)c3C)ccc2OC)CC1`?
SUMO HTRF inh: -16; VIM-2 inhibitor: 3; FID counter: 44*; HCV NS3 hel inh: -62; IMP-1 inhibitor: 0

What do the screens show for `Cc1cc(C)c2nc(NNC(=O)c3cc(=O)c4ccccc4o3)sc2c1`?
SUMO HTRF inh: -100; VIM-2 inhibitor: -5; FID counter: -14; HCV NS3 hel inh: 10; IMP-1 inhibitor: -3

Results for Cc1ccccc1NC1=C/C(=N\S(=O)(=O)c2ccc(C(=O)O)cc2)c2ccccc2C1=O ?
SUMO HTRF inh: 88*; VIM-2 inhibitor: 0; FID counter: -12; HCV NS3 hel inh: 7; IMP-1 inhibitor: -1

What do the screens show for `CC(=O)OCCCN1C(=O)c2cccc3cc(Br)cc(c23)C1=O`?
SUMO HTRF inh: -9; VIM-2 inhibitor: 12*; FID counter: -26; HCV NS3 hel inh: 2; IMP-1 inhibitor: 0

What do the screens show for `Fc1ccc(-c2n[nH]c(=S)n2-c2ccc3c(c2)OCCO3)cc1`?
SUMO HTRF inh: 19; VIM-2 inhibitor: 9.2*; FID counter: -15; HCV NS3 hel inh: 4; IMP-1 inhibitor: 0

What do the screens show for `CN(C)CCCN(C(=O)c1ccc2c(c1)OCCO2)c1nc2ccc(Cl)cc2s1`?
SUMO HTRF inh: -1; VIM-2 inhibitor: 1; FID counter: 40*; HCV NS3 hel inh: -30; IMP-1 inhibitor: -3

How did COc1ccc(OC)c2c1C(=O)c1ccccc1C2=O do in these assays?
SUMO HTRF inh: 50*; VIM-2 inhibitor: 7; FID counter: 15; HCV NS3 hel inh: -43; IMP-1 inhibitor: -1

What do the screens show for `O=[N+]([O-])c1cc(C2Nc3cccc4cccc(c34)N2)ccc1Cl`?
SUMO HTRF inh: 59*; VIM-2 inhibitor: -2; FID counter: 1; HCV NS3 hel inh: 4; IMP-1 inhibitor: -2

How did CCN1CCN(C(=O)c2cc3c(=O)n4ccccc4nc3s2)CC1 do in these assays?
SUMO HTRF inh: 31; VIM-2 inhibitor: 12*; FID counter: -3; HCV NS3 hel inh: 0; IMP-1 inhibitor: -2

Results for Cc1ccc(S(=O)(=O)N2CCCC(C(=O)NCC3CCCO3)C2)cc1 (stereo not given) ?
SUMO HTRF inh: 5; VIM-2 inhibitor: -4; FID counter: -14; HCV NS3 hel inh: 8; IMP-1 inhibitor: -1

Results for C=CCNc1nc(NC(C)(C)CO)nc(OCC)n1 ?
SUMO HTRF inh: -12; VIM-2 inhibitor: -5; FID counter: -6; HCV NS3 hel inh: -2; IMP-1 inhibitor: 28*

How did COCCCn1c(=O)c2sccc2n2c(CCCC(=O)NCc3ccc(OC)cc3)nnc12 do in these assays?
SUMO HTRF inh: -5; VIM-2 inhibitor: -2; FID counter: -30; HCV NS3 hel inh: 7; IMP-1 inhibitor: -3

What do the screens show for `COC(=O)C1=C(N)Oc2cc(N(C)C)ccc2C1c1ccccc1OC` (stereo not given)?
SUMO HTRF inh: -2; VIM-2 inhibitor: -1; FID counter: -11; HCV NS3 hel inh: -3; IMP-1 inhibitor: 7.5*

What do the screens show for `O=C(CCN1C(=O)/C(=C/c2ccccc2Cl)SC1=S)NC1CCCC1`?
SUMO HTRF inh: 8; VIM-2 inhibitor: 2; FID counter: -3; HCV NS3 hel inh: 8; IMP-1 inhibitor: 0

Results for Cc1ccc(NC(=S)N(CCCN(C)C)Cc2cc3cc4c(cc3[nH]c2=O)OCO4)c(C)c1 ?
SUMO HTRF inh: 1; VIM-2 inhibitor: -1; FID counter: 44*; HCV NS3 hel inh: -13; IMP-1 inhibitor: -3

Results for Cc1coc2c(C)c3oc(=O)c(CCC(=O)NCCN4CCOCC4)c(C)c3cc12 ?
SUMO HTRF inh: 24; VIM-2 inhibitor: 8.2*; FID counter: 0; HCV NS3 hel inh: -32; IMP-1 inhibitor: -1

How did O/N=C/c1ccc2cccc(OCc3ccccc3)c2n1 do in these assays?
SUMO HTRF inh: 20; VIM-2 inhibitor: -3; FID counter: -23; HCV NS3 hel inh: 0; IMP-1 inhibitor: -3

How did O=C1c2c(Br)c(Br)c(Br)c(Br)c2C(=O)N1c1ccccn1 do in these assays?
SUMO HTRF inh: 19; VIM-2 inhibitor: 5; FID counter: 1; HCV NS3 hel inh: 8; IMP-1 inhibitor: 1
